Data from ChEMBL document CHEMBL4431374, “Synthesis and Antitubercular Activity of New Benzo[b]thiophenes” (ACS Med Chem Lett, 2016).
Converted amounts (≈) assume the structure as drawn. The source made the active and inactive calls. The rule behind the calls is not given here.

Experiments:
Format in all cases: functional
[1] = system: Mycobacterium tuberculosis; assay: Antitubercular activity against drug resistant active Mycobacterium tuberculosis H37Ra ATCC 25177 after 8 days by XTT reduction menadione assay; details: H37Ra ATCC 25177, 192 h
In short: (§1)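 H37Ra was tested by microdilution in 96-well plates, at 30–0.001 μg/mL in one-third dilutions. Each plate carried a rifampicin and isoniazid dilution series as positive controls. Growth was scored by XTT reduction menadione assay (XRMA) and cross-checked by a final absorbance reading at 600 nm.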

[2] = system: Mycobacterium tuberculosis; assay: Antitubercular activity against drug resistant dormant Mycobacterium tuberculosis H37Ra ATCC 25177 after 12 days by XTT reduction menadione assay; details: H37Ra ATCC 25177, 288 h; in short: as §1
[3] = system: Mycobacterium tuberculosis variant bovis BCG; assay: Antitubercular activity against dormant Mycobacterium bovis BCG ATCC 35734 after 12 days by nitrate reductase assay; details: for MIC90: ATCC 35734, 288 h
[4] = system: Mycobacterium tuberculosis variant bovis BCG; assay: Antitubercular activity against active Mycobacterium bovis BCG ATCC 35734 after 8 days by nitrate reductase assay; details: for MIC90: ATCC 35734, 192 h
[5] = system: Mycobacterium tuberculosis variant bovis BCG; assay: Antitubercular activity against drug resistant dormant Mycobacterium bovis BCG ATCC 35734 at 3 to 30 ug/ml after 12 days by nitrate reductase assay

`Cc1cc2oc(-c3cc4ccccc4s3)cc(=O)c2cc1Cl` showed an MIC90 [1] of 9.58 µg/mL (≈ 29.3 µM), an MIC90 [2] of 9.1 µg/mL (≈ 27.8 µM) and an MIC90 [3] of 0.6 µg/mL (≈ 1.84 µM). For the same compound, the MIC90 [4] was 0.56 µg/mL (≈ 1.71 µM).
Work on `Cc1ccc2oc(-c3cc4ccccc4s3)cc(=O)c2c1` yielded an MIC90 [1] of 22.9 µg/mL (≈ 78.2 µM), an MIC90 [2] of 7.22 µg/mL (≈ 24.7 µM) and an MIC90 [3] of 0.61 µg/mL (≈ 2.09 µM). For the same compound, the MIC90 [4] was 0.62 µg/mL (≈ 2.12 µM).
`CO[C@H]1/C=C/O[C@@]2(C)Oc3c(C)c(O)c4c(O)c(c(/C=N/N5CCN(C)CC5)c(O)c4c3C2=O)NC(=O)/C(C)=C\C=C\[C@H](C)[C@H](O)[C@@H](C)[C@@H](O)[C@@H](C)[C@H](OC(C)=O)[C@@H]1C` [RIFAMPIN] gave an MIC90 [1] greater than 10 µg/mL, an MIC90 [2] greater than 10 µg/mL and an MIC90 [3] of 0.0042 µg/mL (≈ 0.0051 µM). It also gave an MIC90 [4] of 0.004 µg/mL (≈ 0.00486 µM).
In the case of `O=C(CC(=O)c1cc(Cl)cc(Cl)c1O)c1cc2ccccc2s1`, the Activity [3] is reported as “Active” and the Activity [4] is reported as “Active”.
`O=C(CC(=O)c1cc(Cl)ccc1O)c1cc2ccccc2s1` gave an MIC90 [1] of 5.3 µg/mL (≈ 16 µM), an Activity [5] greater than 97% and an MIC90 [2] of 2.73 µg/mL (≈ 8.25 µM). The MIC90 [3] was 2.7 µg/mL (≈ 8.16 µM) and the MIC90 [4] was 2.22 µg/mL (≈ 6.71 µM).
`Cc1ccc(C(=O)CC(=O)c2cc3ccccc3s2)c(O)c1` showed an MIC90 [1] of 8.97 µg/mL (≈ 28.9 µM), an Activity [5] greater than 97% and an MIC90 [2] of 9.42 µg/mL (≈ 30.4 µM). It also gave an MIC90 [3] of 1.61 µg/mL (≈ 5.19 µM) and an MIC90 [4] of 1.68 µg/mL (≈ 5.41 µM).
Work on `O=C(CC(=O)c1ccccc1O)c1cc2ccccc2s1` yielded an MIC90 [1] of 12.4 µg/mL (≈ 41.9 µM), an Activity [5] greater than 97% and an MIC90 [2] of 2.87 µg/mL (≈ 9.68 µM). For the same compound, the MIC90 [3] was 1.36 µg/mL (≈ 4.59 µM) and the MIC90 [4] was 2.34 µg/mL (≈ 7.9 µM).
Work on `NNC(=O)c1ccncc1` [ISONIAZID] yielded an MIC90 [1] greater than 10 µg/mL, an MIC90 [2] greater than 10 µg/mL and an MIC90 [3] of 0.0078 µg/mL (≈ 0.0569 µM). It also gave an MIC90 [4] of 0.075 µg/mL (≈ 0.547 µM).
`Oc1ccccc1-c1cc(-c2cc3ccccc3s2)[nH]n1` was tested, and the Activity [5] was greater than 97%.
With `Oc1ccc(Cl)cc1-c1cc(-c2cc3ccccc3s2)[nH]n1` the Activity [5] was greater than 97%.
With `Cc1cc(O)c(C(=O)CC(=O)c2cc3ccccc3s2)cc1Cl` the Activity [5] was greater than 97%, the MIC90 [3] was 0.9 µg/mL (≈ 2.61 µM) and the MIC90 [4] was 0.56 to 1.9 µg/mL (≈ 1.62 to 5.51 µM).
`Cc1ccc(O)c(C(=O)CC(=O)c2cc3ccccc3s2)c1` gave an MIC90 [3] of 0.71 µg/mL (≈ 2.29 µM).
With `O=C(CC(=O)c1cc(Br)ccc1O)c1cc2ccccc2s1` the MIC90 [1] was 8.04 µg/mL (≈ 21.4 µM), the Activity [5] was greater than 97% and the MIC90 [2] was 7.11 µg/mL (≈ 18.9 µM). For the same compound, the MIC90 [3] was 1.77 µg/mL (≈ 4.72 µM) and the MIC90 [4] was 1.16 µg/mL (≈ 3.09 µM).
For `Cc1ccc(O)c(-c2cc(-c3cc4ccccc4s3)[nH]n2)c1`, the Activity [5] was greater than 97%.
